The species entered for one data set is Mus musculus. Briefly: (§1) Antiproliferative activity against mouse B16-F10-Luc-G5 cells assessed as cell growth inhibition at 15.36 ug/ml measured after 24 hrs by luciferase gene assay relative to DMSO control. Format: functional.
A short description of data set [1]: as §1. The class given is functional. The note with it: read-out: GI.
Data set [2] can be described thus: Antiproliferative activity against mouse B16-F10-Luc-G5 cells assessed as cell growth inhibition measured after 24 hrs by luciferase gene assay. The class given is functional, cell-based. An outline of the steps: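 Luciferase-expressing murine melanoma cells exposed to a concentration series, with gemcitabine as positive control. Growth read by bioluminescence. IC50 is the mean of three experiments, each with three replicates per concentration, reported ± SD.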

Data set [3] can be described thus: Potency index, ratio of gemcitabine IC50 to compound IC50 for mouse B16-F10-Luc-G5 cells. Format: functional.
Data set [4] relates to Hepatocyte. Briefly: Cytotoxicity against rat hepatocytes assessed as reduction in cell viability at 7.5 uM measured up to 24 hrs. The class given is cell-based.
In data set [5] the test system is Hepatocyte. Put plainly: Cellular uptake in rat hepatocytes at 7.5 uM measured after 24 hrs by fluorescence analysis. The class given is ADME, cell-based. An outline of the steps: (§2)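 Primary hepatocyte monolayers exposed to 7.5µM compound over 24 h, with DMSO control. Uptake checked by fluorescence microscopy using red, green and blue filter settings. Morphology assessed by phase contrast with a x20 wet lens, including images at 60 min.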

For data set [6], the system named is Hepatocyte. Put plainly: Cytotoxicity against rat hepatocytes assessed as change in cell morphology at 7.5 uM measured up to 24 hrs by phase contrast microscopic analysis. The class given is cell-based. The method, boiled down: as §2
A short description of data set [7]: Drug internalization in nucleus of mouse B16-F0-luc cells at 250 uM measured after 1 hr by DAPI staining based fluorescence microscopic analysis. The class given is ADME. An outline of the steps:
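B16-F0-luc mouse melanoma cells exposed to the fluorescent S-MGB probe at two concentrations for 1 hr, with DMSO-only and Hoechst 33342 nuclear-stain controls. Examined live on an inverted fluorescence microscope (x20 objective) under brightfield and UV or DAPI filter sets. Nuclear localisation judged by overlaying fluorescence on brightfield images. Two experiments with separately prepared cells.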

Data set [8] in a line: Drug internalization in nucleus of mouse B16-F0-luc cells at 3 and 30 ug/ml measured after 1 hr by DAPI staining based fluorescence microscopic analysis. The class given is ADME.

SMILES strings stand for the structures. Active and inactive are the calls of the source. The rule behind the calls is not given here.

Regarding `CC(=O)Nc1cc(C(=O)Nc2cc(C(=O)Nc3cc(C(=O)NCCCN(C)C)n(C)c3)n(C)c2)c(C)s1`, in the data set listed under Mus musculus, the “growth inhibition (GI)” value is “inactive”.
For `COc1ccc(/C=C/c2ccc(C(=O)Nc3cc(C(=O)N4CCN(C)CC4)n(C)c3)cn2)cc1`, in data set [1], the inhibition of growth at 15.36 µg/mL was determined as 59%.
On the same count and under the same terms, as for `COc1cccc(C(=N)Nc2ccc(C(=O)Nc3cc(C(=O)Nc4cc(C(=O)NCCN5CCOCC5)n(C)c4)n(C)c3)cc2)c1`, the figure is 77%; as for `Cc1sc(NC(=O)c2ccc3c(c2)C(=O)c2ccccc2C3=O)cc1C(=O)Nc1cc(C(=O)Nc2cc(C(=O)NCCCN(C)C)n(C)c2)n(CCC(C)C)c1`, 40%.
For the molecule `CC(C)CCc1sc(NC(=O)c2cc(NC(=O)c3ccc(/C=C/c4cc5ccccc5nc4Cl)cc3)cn2C)nc1C(=O)NCCN1CCOCC1`, the “growth inhibition (GI)” value in the data set filed under Mus musculus is “inactive”.
Turning to `COc1ccc(/C=C/c2ccc(C(=O)Nc3cc(C(=O)Nc4cc(C(=O)NCCN5CCOCC5)n(C)c4)n(C)c3)cn2)cc1`, the inhibition of growth at 15.36 µg/mL in [1] is 44%.
Usually IC50 stands for the concentration that gives 50% inhibition. As to `COc1cccc(/C=C/c2ccc(C(=O)Nc3cc(C(=O)Nc4cc(C(=O)NCCN5CCOCC5)n(C(C)C)c4)n(C)c3)cc2)c1`, the IC50 in data set [2] amounted to 1100 nM. The inhibition of growth at 15.36 µg/mL in [1] is 88%.
`COc1ccc(/C=C(/C(=O)Nc2cc(C(=O)Nc3cc(C(=O)NCCCN(C)C)n(C)c3)n(C)c2)c2ccc(OC)cc2)cc1`: the “growth inhibition (GI)” value in the data set filed under Mus musculus is “inactive”.
`Nc1ccn([C@@H]2O[C@H](CO)[C@@H](O)C2(F)F)c(=O)n1` [GEMCITABINE]: the IC50 in [2] worked out at 11000 nM.
Regarding `Cn1cc(NC(=O)c2cc(NC(=O)c3ccc(/C=C/c4cccc(F)c4)cc3)cn2C)cc1C(=O)NCCN1CCOCC1`, the inhibition of growth at 15.36 µg/mL in data set [1] is 46%.
For the molecule `CC(C)c1sc(N)nc1C(=O)Nc1cc(C(=O)NCCN2CCOCC2)n(C)c1`, the inhibition of growth at 15.36 µg/mL in data set [1] is 2.2%.
Still for that read-out and setting: with `CCC(C)n1cc(NC(=O)c2cc(NC(=O)c3ccc(/C=C/c4ccc(OC)cc4)nc3)cn2C)cc1C(=O)NCCN1CCOCC1` (stereo not drawn) the figure was 84%.
As for `Cn1cc(NC(=O)c2cc(NC(=O)c3ccc(/C=C/c4ccc(C(F)(F)F)cc4)cc3)cn2C)cc1C(=O)NCCN1CCOCC1`, the “Ratio IC50” value in data set [3] is 70. Besides, the IC50 in data set [2] amounted to 160 nM. The Activity entry with Hepatocyte [4] and with Hepatocyte [6] was “Non-toxic” each time. In data set [1], the inhibition of growth at 15.36 µg/mL stood at 77%. Moreover, the Drug uptake entry in the data set with Hepatocyte [5] was “Not Active”.
For `CC(=O)Nc1cc(C(=O)Nc2cc(C(=O)Nc3cc(C(=O)Nc4cc(C(=O)NCCCN(C)C)n(C)c4)n(CCC(C)C)c3)n(C)c2)n(C)c1`, the “growth inhibition (GI)” value in the data set filed under Mus musculus was “inactive”.
Regarding `CC(C)c1nc(N)sc1C(=O)Nc1cc(C(=O)Nc2cc(C(=O)NCCN3CCOCC3)n(C)c2)n(C)c1`, the inhibition of growth at 15.36 µg/mL in data set [1] amounted to 57%.
Regarding `Cn1cc(NC(=O)c2cc(NC(=O)c3ccc(/C=C/c4cccc(C(F)(F)F)c4)nc3)cn2C)cc1C(=O)NCCN1CCOCC1`, the “growth inhibition (GI)” value in the data set listed under Mus musculus was “inactive”.
On the same count and under the same terms, as for `CC(=N)Nc1cc(C(=O)Nc2cc(C(=O)Nc3cc(C(=O)NCCCN(C)C)n(C)c3)n(C)c2)n(C)c1`, the entry is “inactive”; as for `COc1cccc(C(=O)Nc2nc(C(=O)Nc3cc(C(=O)Nc4cc(C(=O)NCCCN(C)C)n(C)c4)n(C)c3)c(C(C)C)s2)c1`, “inactive”.
In the case of `COc1cccc(C(=N)Nc2cc(C(=O)Nc3cc(C(=O)Nc4nc(C(=O)NCCCN(C)C)c(C(C)C)s4)n(C)c3)n(C)c2)c1`, the inhibition of growth at 15.36 µg/mL in data set [1] amounted to 34%.
Consider `CCOc1ccc(-c2nc3cc(-c4nc5cc(N6CCN(C)CC6)ccc5[nH]4)ccc3[nH]2)cc1.Cl.Cl.Cl`, for which the Drug uptake result in [7] is on record as “Active”.
For the molecule `COc1cccc(/C=C/c2ccc(C(=O)Nc3cc(C(=O)Nc4cc(C(=O)NCCN5CCOCC5)n(C)c4)n(C)c3)cc2)c1`, the “growth inhibition (GI)” value in the data set filed under Mus musculus was “inactive”.
On the same count and under the same terms, as for `CC(C)n1cc(NC(=O)c2cc(NC(=O)c3cnc4ccccc4n3)cn2C)cc1C(=O)Nc1cc(C(=O)NCCCN(C)C)n(C)c1`, the entry is “inactive”.
Take `CC(C)n1cc(NC(=O)c2cc(NC(=O)c3ccc(/C=C/c4ccc(C(F)(F)F)cc4)cc3)cn2C)cc1C(=O)NCCN1CCOCC1`: the IC50 in data set [2] worked out at 2160 nM.
Take `CC(=N)Nc1cc(C(=O)Nc2cc(C(=O)Nc3nc(C(=O)NCCCN(C)C)c(CCC(C)C)s3)n(C)c2)n(C)c1`: the “growth inhibition (GI)” value in the data set filed under Mus musculus is “inactive”.
On to `CCC(C)n1cc(NC(=O)c2ccc(/C=C/c3ccc(OC)cc3)nc2)cc1C(=O)Nc1cc(C(=O)NCCN2CCOCC2)n(C)c1` (stereo not drawn), for which the inhibition of growth at 15.36 µg/mL in data set [1] came out at 84%.
With `COc1cccc(/C=C/c2ccc(C(=O)Nc3cc(C(=O)N4CCN(C)CC4)n(C)c3)cc2)c1`, the inhibition of growth at 15.36 µg/mL in data set [1] stood at 76%.
On to `Cn1cc(NC(=O)c2cc(NC(=O)c3ccc(/C=C/c4ccc(F)cc4)cc3)cn2C)cc1C(=O)NCCN1CCOCC1`, for which the “growth inhibition (GI)” value in the data set filed under Mus musculus was “inactive”.
As for `COc1cccc(/C=C/c2ccc(C(=O)Nc3cc(C(=O)NCCN4CCOCC4)n(C)c3)cc2)c1`, in data set [2], the IC50 came out at 810 nM. In [1], the inhibition of growth at 15.36 µg/mL turned out to be 55%.
Regarding `COc1cccc(C(=N)Nc2cc(C(=O)Nc3cc(C(=O)Nc4cc(C(=O)NCCCN5CCOCC5)n(C)c4)n(C)c3)n(C)c2)c1`, the “growth inhibition (GI)” value in the data set filed under Mus musculus is “inactive”.
As for `CN(C)c1ccc(/C=C/c2ccc(C(=O)Nc3cc(C(=O)Nc4cc(C(=O)NCCN5CCOCC5)n(C)c4)n(C)c3)cn2)cc1`, the Drug uptake entry in [8] is recorded as “Dose-dependent effect”.
As to `Cn1cc(NC(=O)c2cc(NC(=O)c3ccc(/C=C/c4ccc5nsnc5c4)cc3)cn2C)cc1C(=O)NCCN1CCOCC1`, in data set [1], the inhibition of growth at 15.36 µg/mL stood at 37%.
Still for that read-out and setting: with `COc1ccc(/C=C/c2ccc(C(=O)Nc3cc(C(=O)Nc4cc(C(=O)NCCN5CCOCC5)n(C)c4)n(C(C)C)c3)cn2)cc1` the figure was 85%; with `COc1cccc(C(=N)Nc2cc(C(=O)Nc3cc(C(=O)Nc4nc(C(=O)NCCCN(C)C)c(CCC(C)C)s4)n(C)c3)n(C)c2)c1`, 34%.
Consider `Cn1cc(NC(=O)c2ccc(/C=C/c3cnc4ccccc4c3)cc2)cc1C(=O)NCCN1CCOCC1`, for which the inhibition of growth at 15.36 µg/mL in [1] worked out at 72%.
With `Cn1cc(NC(=O)c2cc(NC(=O)c3ccc(/C=C/c4ccc5nonc5c4)cc3)cn2C)cc1C(=O)NCCN1CCOCC1`, the inhibition of growth at 15.36 µg/mL in data set [1] turned out to be 30.9%.
With `COc1ccc(/C=C/c2ccc(C(=O)Nc3cc(C(=O)Nc4cc(C(=O)NCCN5CCOCC5)n(C(C)C)c4)n(C)c3)cn2)cc1`, the IC50 in [2] was 810 nM. The inhibition of growth at 15.36 µg/mL in data set [1] turned out to be 83%.
Take `COc1cccc(/C=C/c2ccc(C(=O)Nc3cc(C(=O)Nc4cc(C(=O)NCCC(=N)N)n(C)c4)n(C)c3)cc2)c1`: in [1], the inhibition of growth at 15.36 µg/mL turned out to be 67%.
Same read-out and setting: as for `CC(C)n1cc(NC(=O)c2cc(NC(=O)c3cnc(Cl)c(Cl)c3)cn2C)cc1C(=O)Nc1cc(C(=O)NCCCN(C)C)n(C)c1`, the figure is 16.1%.
Still for that read-out and setting: with `CSc1ccc(/C=C/c2ccc3cc(C(=O)Nc4cc(C(=O)Nc5cc(C(=O)NCCN6CCOCC6)n(C)c5)n(C)c4)ccc3n2)cc1` the figure was 19%.
In the case of `Cn1cc(NC(=O)c2cc(NC(=O)c3cc(NC(=O)c4ccc(Cl)cc4Cl)cn3C)cn2C)cc1C(=O)NCCCN1CCOCC1`, the “growth inhibition (GI)” value in the data set listed under Mus musculus was “inactive”.

Source of the values: ChEMBL document CHEMBL3822427, “An evaluation of Minor Groove Binders as anti-lung cancer therapeutics” (Bioorg Med Chem Lett, 2016).
